We go through 16 compounds from ChEMBL document CHEMBL3632599, “2-((Benzimidazol-2-yl)thio)-1-arylethan-1-ones: Synthesis, crystal study and cancer stem cells CD133 targeting potential” (Eur J Med Chem, 2015).

The term inhibition denotes how much of the control response was suppressed. One may read the IC50 as the point on the concentration scale where inhibition reaches its midpoint.

Experiment [1] concerns HT-29. Description: Inhibition of cell surface expression of CD133 in human HT-29 cells at 10 uM by flow cytometric analysis relative to control. Type of experiment: functional. An outline of the steps:
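HT-29 cells exposed to compound at 10 µM, then harvested, washed and stained with APC-conjugated anti-CD133 monoclonal antibody. Analysed by flow cytometry (BD LSR II), with debris and cell clusters excluded by forward- and side-scatter gating. Reported as % inhibition of […] relative to untreated cells; mean ± SD of three separate experiments.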
(In general: A flow cytometer gives signals particle by particle.)

Experiment [2] has as its system HT-29. Description: Cytotoxicity against human HT-29 cells assessed as growth inhibition after 48 hrs by WST-1 assay. Type of experiment: functional, cell-based. The following applies: HT-29, 48 h. The method in brief: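 HT-29 human colon cancer cells kept in RPMI 1640 with 10% FBS, penicillin, streptomycin and 2 mmol/L L-glutamine. Seeded at 0.4*10⁴/well, left overnight, then medium replaced with fresh medium holding the test concentrations for 48 h. WST-1 added, 4 h at 37 °C, formazan read at 450 nm. IC₅₀ taken relative to untreated controls; mean ± SD of three separate experiments.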

Activity calls are given as the source filed them. No cut-off for these calls is given here. Some results are limits rather than exact numbers.

The compound `O=C(CSc1nc2ccccc2[nH]1)c1ccc2c(c1)OCO2` returned an inhibition at 10 µM in the experiment on HT-29 [1] of 51.2%. For the same compound, the half-inhibitory concentration (IC50) in the experiment on HT-29 [2] was 36.8 µM.
The matching figures for `COc1ccc(C(=O)CSc2nc3ccccc3[nH]2)cc1`: 52.5% and 25.2 µM.
Taken in the same sequence, the figures for `COc1ccc(C(=O)CSc2nc3ccccc3[nH]2)c(OC)c1OC` were 50.1% and 18.8 µM.
For `O=C(CSc1nc2ccccc2[nH]1)c1ccc(Br)cc1`, the inhibition entry with HT-29 [1] was “inactive”. Moreover, the half-maximal inhibitory concentration (IC50) in the experiment with HT-29 [2] was determined as 43 µM.
For `COc1ccc(C(=O)CSc2nc3ccccc3[nH]2)cc1OC`, in the experiment with HT-29 [1], 10 µM produced 52.6% inhibition. Also, the IC50 in the experiment with HT-29 [2] is 19.1 µM.
On to `O=C(CSc1nc2ccccc2[nH]1)c1ccc(O)cc1`, for which the inhibition entry in the experiment with HT-29 [1] is “inactive”. In addition, in the experiment with HT-29 [2], the IC50 came to 19.2 µM.
Compound `COc1ccccc1C(=O)CSc1nc2ccccc2[nH]1` gave an inhibition at 10 µM with HT-29 [1] of 34.9%. Also, the half-inhibitory concentration (IC50) in the experiment with HT-29 [2] worked out at 36.1 µM.
Take `O=c1[nH]cc(F)c(=O)[nH]1` [FLUOROURACIL]: in the experiment with HT-29 [2], the half-inhibitory concentration (IC50) amounted to 15.8 µM.
In the experiment on HT-29 [1], `CCOc1ccc(C(=O)CSc2nc3ccccc3[nH]2)cc1` showed an inhibition at 10 µM of 55.1%. Besides, the IC50 in the experiment with HT-29 [2] is above 100 µM.
Taken in the same sequence, the figures for `COc1ccc(C(=O)CSc2nc3ccccc3[nH]2)cc1O` were 49.7% and 33 µM.
For `O=C(CSc1nc2ccccc2[nH]1)c1ccccc1`, the inhibition result with HT-29 [1] was “inactive”. In addition, the IC50 in the experiment on HT-29 [2] amounted to 38.5 µM.
`Cc1ccc(C(=O)CSc2nc3ccccc3[nH]2)cc1`: in the experiment on HT-29 [1], the inhibition at 10 µM was 40%. The IC50 with HT-29 [2] was determined as 34.5 µM.
For `O=C(CSc1nc2ccccc2[nH]1)c1ccc(F)cc1`, the inhibition result in the experiment with HT-29 [1] is “inactive”. Also, the half-maximal inhibitory concentration (IC50) in the experiment with HT-29 [2] was 78.7 µM.
Compound `O=C(CSc1nc2ccccc2[nH]1)c1ccco1` showed an inhibition at 10 µM in the experiment with HT-29 [1] of 56.8%. Further, the IC50 with HT-29 [2] amounted to 24.6 µM.
With `O=C(CSc1nc2ccccc2[nH]1)c1ccc([N+](=O)[O-])cc1`, the inhibition entry with HT-29 [1] is “inactive”. Further, in the experiment with HT-29 [2], the IC50 was 57 µM.
Turning to `O=C(CSc1nc2ccccc2[nH]1)c1cccs1`, testing at 10 µM in the experiment on HT-29 [1] gave an inhibition of 55.6%. Moreover, the IC50 with HT-29 [2] was 23.9 µM.
